# Assays:
# [1] = AUC (0 to 120 mins) in P-gp competent CF-1 mouse plasma at 0.4 mg/kg through oral gavage; assay type: ADME, organism-based; parameters: time < 2 hr, dose 0.4 mg/kg, route oral
# Outline: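 Mice were anaesthetised with IP ketamine 140 mg/kg and xylazine 15 mg/kg, kept at 37°C, and portal vein-cannulated. Pretreatment was saline or oral ABT at 50 mg/kg. Portal-circulation AUC0–120 min was calculated.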
# [2] = AUC (0 to 120 mins) in P-gp competent CF-1 mouse plasma at 0.4 mg/kg through oral gavage in presence of 1 mM ABT CYP3A inhibitor; assay type: ADME, organism-based; parameters: time < 2 hr, dose 0.4 mg/kg, route oral
# [3] = Drug metabolism in P-gp deficient CF-1 mouse intestine assessed as CYP3A-mediated metabolite formation measured per cm'2 of tissue by LC-MS/MS analysis in presence of 100 uM Cyp3a oxidative metabolism inhibitor troleandomycin; assay type: ADME, tissue-based
# [4] = Drug metabolism in P-gp competent CF-1 mouse intestine assessed as CYP3A-mediated metabolite formation measured per cm'2 of tissue by LC-MS/MS analysis in presence of 100 uM Cyp3a oxidative metabolism inhibitor troleandomycin; assay type: ADME, tissue-based
# [5] = Drug metabolism in P-gp deficient CF-1 mouse intestine assessed as CYP3A-mediated metabolite formation […]; assay type: ADME, tissue-based; conditions: excised jejunum tissue
# [6] = AUC (0 to 240 mins) in P-gp deficient CF-1 mouse plasma at 0.94 mg/kg through oral gavage; assay type: ADME, organism-based; parameters: time < 4 hr, dose 0.94 mg/kg, route oral
# Outline: (§1)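 Male CF-1 (P-gp competent) or Mdr1a1-/- mice, overnight-fasted, on ketamine/xylazine anesthesia held at 37°C, portal vein-cannulated. Loperamide 0.23, 0.47 or 0.95 mg/kg by oral gavage in 300 µL 0.9% NaCl with 1% EtOH. Serial 20 µL portal blood samples over 240 min. Plasma loperamide quantified by LC-MS/MS. AUC0–240 min reported as mean ± SD, n=6.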
# [7] = Portal bioavailability in P-gp deficient CF-1 mouse at 0.47 mg/kg through oral gavage; assay type: ADME, organism-based; conditions: in vivo
# Outline: (§2)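 Portal vein-cannulated, anesthetized CF-1 or Mdr1a1-/- mice given oral loperamide 0.23, 0.47 or 0.94 mg/kg. Portal and systemic plasma converted to blood concentration using a blood:plasma ratio of 0.71. M_portal = Q_portal (1.45 mL/min) × AUC_portal(0–4 h). M_systemic is subtracted to give M_absorbed, and F_G = M_absorbed/dose. n=6.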
# [8] = AUC in P-gp deficient CF-1 mouse plasma at 0.47 mg/kg through systemic exposure; assay type: ADME, organism-based; parameters: dose 0.47 mg/kg
# Outline: (§3)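 Overnight-fasted, ketamine/xylazine-anesthetized CF-1 or Mdr1a1-/- mice with jugular vein cannulae. Loperamide 0.23 or 0.47 mg/kg by oral gavage in 300 µL 0.9% NaCl with 1% EtOH. Jugular blood (20 µL) taken at 10, 30, 60, 120, 180 and 240 min. Plasma loperamide measured by LC-MS/MS. AUC0–240 min, n=6.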
# [9] = Portal bioavailability in P-gp deficient CF-1 mouse at 0.23 mg/kg through oral gavage; assay type: ADME, organism-based; conditions: in vivo; outline: as §2
# CYP3A [10] = test: Drug metabolism in P-gp competent CF-1 mouse intestine assessed as CYP3A-mediated […] by LC-MS/MS analysis; assay type: ADME, tissue-based
# Outline: (§4)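 Jejunum from fasted CF-1 or Mdr1a1-/- mice mounted in diffusion chambers in oxygenated KBR at 37°C; tissue used if TEER ≥250 Ω·cm². Apical loperamide 0.75–125 µM in KBR with 0.1% EtOH for 90 min. Monodemethyl- plus didemethyl-loperamide summed across tissue, AP and BL by LC-MS/MS. Fitted to Michaelis–Menten for Vmax and Km. n=3 mice × 4 tissues.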
# [11] = AUC in P-gp competent CF-1 mouse plasma at 0.23 mg/kg through systemic exposure; assay type: ADME, organism-based; parameters: dose 0.23 mg/kg; outline: as §3
# [12] = Portal bioavailability in P-gp deficient CF-1 mouse at 0.94 mg/kg through oral gavage; assay type: ADME, organism-based; conditions: in vivo; outline: as §2
# [13] = AUC in P-gp competent CF-1 mouse plasma at 0.47 mg/kg through systemic exposure; assay type: ADME, organism-based; parameters: dose 0.47 mg/kg; outline: as §3
# [14] = Drug metabolism in P-gp competent CF-1 mouse intestine assessed as CYP3A-mediated metabolite formation […]; assay type: ADME, tissue-based; conditions: excised jejunum tissue
# [15] = AUC (0 to 240 mins) in P-gp deficient CF-1 mouse plasma at 0.23 mg/kg through oral gavage; assay type: ADME, organism-based; parameters: time < 4 hr, dose 0.23 mg/kg, route oral; outline: as §1
# [16] = AUC (0 to 240 mins) in P-gp competent CF-1 mouse plasma at 0.47 mg/kg through oral gavage; assay type: ADME, organism-based; parameters: time < 4 hr, dose 0.47 mg/kg, route oral; outline: as §1
# CYP3A [17] = test: Drug metabolism in P-gp deficient CF-1 mouse intestine assessed as CYP3A-mediated […] by LC-MS/MS analysis; assay type: ADME, tissue-based; outline: as §4
# [18] = AUC (0 to 240 mins) in P-gp competent CF-1 mouse plasma at 0.23 mg/kg through oral gavage; assay type: ADME, organism-based; parameters: time < 4 hr, dose 0.23 mg/kg, route oral; outline: as §1
# [19] = Portal bioavailability in P-gp competent CF-1 mouse at 0.23 mg/kg through oral gavage; assay type: ADME, organism-based; conditions: in vivo; outline: as §2
# [20] = Portal bioavailability in P-gp competent CF-1 mouse at 0.23 mg/kg through oral gavage by LC-MS/MS analysis in presence of 1 mM ABT CYP3A inhibitor; assay type: ADME, organism-based; conditions: in vivo
# Outline: (§5)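 Mice received oral ABT 50 mg/kg 3 h before study, plus another 50 mg/kg co-administered with loperamide 0.23 mg/kg in 300 µL 0.9% NaCl with 1% EtOH. Portal and jugular sampling over 240 min. F_G = (portal minus systemic-returned mass)/dose, using portal flow 1.45 mL/min and blood:plasma ratio 0.71. n=6.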
# [21] = AUC (0 to 240 mins) in P-gp deficient CF-1 mouse plasma at 0.47 mg/kg through oral gavage; assay type: ADME, organism-based; parameters: time < 4 hr, dose 0.47 mg/kg, route oral; outline: as §1
# [22] = Portal bioavailability in P-gp deficient CF-1 mouse at 0.23 mg/kg through oral gavage by LC-MS/MS analysis in presence of 1 mM ABT CYP3A inhibitor; assay type: ADME, organism-based; conditions: in vivo; outline: as §5
# [23] = Portal bioavailability in P-gp competent CF-1 mouse at 0.47 mg/kg through oral gavage; assay type: ADME, organism-based; conditions: in vivo; outline: as §2
# [24] = AUC (0 to 240 mins) in P-gp competent CF-1 mouse plasma at 0.94 mg/kg through oral gavage; assay type: ADME, organism-based; parameters: time < 4 hr, dose 0.94 mg/kg, route oral; outline: as §1
# [25] = AUC in P-gp deficient CF-1 mouse plasma at 0.23 mg/kg through systemic exposure; assay type: ADME, organism-based; parameters: dose 0.23 mg/kg; outline: as §3
structure (smiles),measurement,setting,value
C[C@]12CC[C@H]3[C@@H](CCC4=CC(=O)CC[C@@]43C)[C@@H]1CC[C@@H]2O [TESTOSTERONE],AUC(0-t) at 2 h,[1],43.3 ng·h/mL
same,AUC(0-t) at 2 h,[2],1 ng·h/mL
same,Vmax,[3],0.5 pmol/min
same,Vmax,[4],0.5 pmol/min
CN(C)C(=O)C(CCN1CCC(O)(c2ccc(Cl)cc2)CC1)(c1ccccc1)c1ccccc1 [LOPERAMIDE],Vmax,[5],30 pmol/min/cm²
same,AUC(0-t) at 4 h,[6],95 ng·h/mL
same,Fg,[7],1.1%
same,AUC,[8],4.33 ng·h/mL
same,Fg,[9],0.4%
same,Km,CYP3A [10],22 µM
same,AUC,[11],0.933 ng·h/mL
same,Fg,[12],17%
same,AUC,[13],0.517 ng·h/mL
same,Vmax,[14],31 pmol/min/cm²
same,AUC(0-t) at 4 h,[15],1.5 ng·h/mL
same,AUC(0-t) at 4 h,[16],4.48 ng·h/mL
same,Km,CYP3A [17],4.5 µM
same,AUC(0-t) at 4 h,[18],4.43 ng·h/mL
same,Fg,[19],2.6%
same,Fg,[20],3.6%
same,AUC(0-t) at 4 h,[21],7 ng·h/mL
same,Fg,[22],28%
same,Fg,[23],1.7%
same,AUC(0-t) at 4 h,[24],81.7 ng·h/mL
same,AUC,[25],1.03 ng·h/mL

# Reference: ChEMBL document CHEMBL3526125, “P-glycoprotein increases portal bioavailability of loperamide in mouse by reducing first-pass intestinal metabolism” (Drug Metab Dispos, 2013)
